Laboratory results taken from ChEMBL document CHEMBL1158990, “New cytotoxic lupane lactones from Kokoona ochracea” (1991).
Converted amounts (≈) assume the structure as drawn.

What was measured:
Format in all cases: functional
[1] = system: P388; experiment: Cytotoxicity against mouse P388 cells after 48 hrs; conditions: P388, 48 h, read-out: ED50 (the source's name)
In short: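 Cultured murine P-388 leukemia cells were treated with compound for 48 h. The read-out is cell growth inhibition, and ED50 in µg/ml is the concentration producing 50% inhibition.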

[2] = Cytotoxicity against human UISO-BCA1 cells after 72 hrs; conditions: UISO-BCA1, 72 h, read-out: ED50 (the source's name)
In short: (§1)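 In vitro growth-inhibition assay with a 72 h compound exposure. ED50 in µg/ml is the concentration that inhibits cell growth by 50%.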

[3] = Cytotoxicity against human UISO-COL2 cells after 72 hrs; conditions: UISO-COL2, 72 h, read-out: ED50 (the source's name); in short: as §1
[4] = Cytotoxicity against human KB3 cells after 72 hrs; conditions: KB3, 72 h, read-out: ED50 (the source's name); in short: as §1
[5] = Cytotoxicity against human KBV1 cells after 72 hrs; conditions: KB-V1, 72 h, read-out: ED50 (the source's name)
[6] = system: HT-1080; experiment: Cytotoxicity against human HT1080 cells after 72 hrs; conditions: HT-1080, 72 h, read-out: ED50 (the source's name); in short: as §1
[7] = Cytotoxicity against human UISO-MEL2 cells after 72 hrs; conditions: UISO-MEL2, 72 h, read-out: ED50 (the source's name); in short: as §1
[8] = Cytotoxicity against human UISO-LUC1 cells after 72 hrs; conditions: UISO-LUC1, 72 h, read-out: ED50 (the source's name); in short: as §1

Compound | EC50 [1] [µg/mL] | EC50 [2] [µg/mL] | EC50 [3] [µg/mL] | EC50 [4] [µg/mL] | EC50 [5] [µg/mL] | EC50 [6] [µg/mL] | EC50 [7] [µg/mL] | EC50 [8] [µg/mL]
CC1(C)C(=O)CC[C@]2(C)[C@H]3CC[C@H]4[C@@H]5[C@H]6[C@@H](C[C@]5(C)CC[C@@]4(C)[C@]3(C)CC[C@@H]12)OC(=O)[C@@]61CO1 | 7.8 (≈ 16.6 µM) | > 20 | > 20 | 5.2 (≈ 11.1 µM) | > 20 | > 20 | > 20 | > 20
C=C1C(=O)O[C@@H]2C[C@]3(C)CC[C@]4(C)[C@@H](CC[C@@H]5[C@@]6(C)CCC(=O)C(C)(C)[C@@H]6C(=O)C[C@]54C)[C@@H]3[C@H]12 [OCHRACEOLIDE C] | 0.53 (≈ 1.14 µM) | 4.5 (≈ 9.64 µM) | 9.2 (≈ 19.7 µM) | 5.5 (≈ 11.8 µM) | > 20 | 8.6 (≈ 18.4 µM) | 8.3 (≈ 17.8 µM) | 12 (≈ 25.7 µM)
C=C1C(=O)O[C@@H]2C[C@]3(C)CC[C@]4(C)[C@H](CC[C@@H]5[C@@]6(C)CCC(=O)C(C)(C)[C@@H]6CC[C@]54C)[C@H]3[C@H]12 [OCHRACEOLIDE A] | 0.26 (≈ 0.574 µM) | 10 (≈ 22.1 µM) | 6.8 (≈ 15 µM) | 2.7 (≈ 5.96 µM) | > 20 | 9.6 (≈ 21.2 µM) | 8.3 (≈ 18.3 µM) | 12 (≈ 26.5 µM)
